In ChEMBL document CHEMBL1121581, “4-Piperazinyl-10H-thieno[2,3-b][1,5]benzodiazepines as potential neuroleptics” (J Med Chem, 1980):

Experiments:
Mus musculus = assay: Hypothermia in mice after peroral administration; format: functional
[1] = Lethal dose in mice after perorla administration; format: toxicity, organism-based; conditions: mouse, in vivo, po
Rattus norvegicus [2] = assay: Compound was assessed for its ability to produce catalepsy in rats; Dose administered perorally is 12 mg/kg; Group score is 8-15; format: functional; conditions: route oral
Outline: (§1)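 Groups of eight Lilly Wistar rats (180–190 g) were dosed orally, then checked at 0.5, 1, 1.5, 2, 3, 4 and 5 h. Front paws were placed on a 1.5-cm rod 7 cm above the table, and hold time was recorded up to 20 min. Each rat was scored 0–5 and its maximum scores were summed per group (maximum 40), then graded 0–4.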

Rattus norvegicus [3] = assay: Compound was assessed for its ability to block a conditioned avoidance response; Dose administered perorally is 6 mg/kg; 51-75%block; format: functional; conditions: route oral
Outline: (§2)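 Lilly Wistar rats (120–130 g) trained in a shuttle box to cross on a 5-s buzzer, with mild shock if no response within 1 s of buzzer end. Only rats with a high conditioned response were used. Groups of five were dosed orally 1 h 50 min before the session, then habituated 10 min and tested 20 min. Shocks were scored as % of stimuli and graded 0–5.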

Rattus norvegicus [4] = assay: Compound was assessed for its ability to produce catalepsy in rats; Dose administered perorally is 25 mg/kg; Group score is 8-15; format: functional; conditions: route oral; outline: as §1
Rattus norvegicus [5] = assay: Compound was assessed for its ability to block a conditioned avoidance response; Dose administered perorally is 40 mg/kg; 26-30%block; format: functional; conditions: route oral; outline: as §2
Rattus norvegicus [6] = assay: Compound was assessed for its ability to block a conditioned avoidance response; Dose administered perorally is 20 mg/kg; no significant effect (0-25%block); format: functional; conditions: route oral; outline: as §2
Rattus norvegicus [7] = assay: Compound was assessed for its ability to produce catalepsy in rats; Dose administered perorally is 50 mg/kg; Group score is 8-15; format: functional; conditions: route oral; outline: as §1
Rattus norvegicus [8] = assay: Compound was assessed for its ability to block a conditioned avoidance response; Dose administered intraperitoneally is 20 mg/kg; 26-30%block; format: functional; conditions: route intraperitoneal
Outline: (§3)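 Shuttle-box conditioned avoidance in Lilly Wistar rats (120–130 g) pretrained to a 5-s buzzer with mild shock after a 1-s failure to respond. Groups of five had 10-min habituation and a 20-min test. Block was taken as shocks received as % of buzzer presentations and graded 0–5. Maximum dose was half the rotarod-disruption ED₅₀.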

Rattus norvegicus [9] = assay: Compound was assessed for its ability to produce catalepsy in rats; Dose administered perorally is 60 mg/kg; Group score is 8-15; format: functional; conditions: route oral; outline: as §1
Rattus norvegicus [10] = assay: Compound was assessed for its ability to produce catalepsy in rats; Dose administered subcutaneously is 30 mg/kg; Group score is 4-7; format: functional; conditions: route subcutaneous
Rattus norvegicus [11] = assay: Compound was assessed for its ability to block a conditioned avoidance response; Dose administered perorally is 10 mg/kg; 31-50%block; format: functional; conditions: route oral; outline: as §2
Rattus norvegicus [12] = assay: Compound was assessed for its ability to produce catalepsy in rats; Dose administered perorally is 12.5 mg/kg; Group score is 8-15; format: functional; conditions: route oral; outline: as §1
Rattus norvegicus [13] = assay: Compound was assessed for its ability to block a conditioned avoidance response; Dose administered intraperitoneally is 40 mg/kg; 26-30%block; format: functional; conditions: route intraperitoneal; outline: as §3
Rattus norvegicus [14] = assay: Compound was assessed for its ability to block a conditioned avoidance response; Dose administered intraperitoneally is 50 mg/kg; 26-30%block; format: functional; conditions: route intraperitoneal; outline: as §3
Rattus norvegicus [15] = assay: Compound was assessed for its ability to block a conditioned avoidance response; Dose administered perorally is 30 mg/kg; Complete block of conditioned & unconditioned response; format: functional; conditions: route oral; outline: as §2
Rattus norvegicus [16] = assay: Compound was assessed for its ability to produce catalepsy in rats; Dose administered perorally is 10 mg/kg; Group score is 8-15; format: functional; conditions: route oral; outline: as §1
Rattus norvegicus [17] = assay: Compound was assessed for its ability to block a conditioned avoidance response; Dose administered perorally is 10 mg/kg; 76-99%block; format: functional; conditions: route oral; outline: as §2
Rattus norvegicus [18] = assay: Compound was assessed for its ability to block a conditioned avoidance response; Dose administered perorally is 25 mg/kg; 26-30%block; format: functional; conditions: route oral, in the assay text read “31-50%block” for “26-30%block”; outline: as §2
Rattus norvegicus [19] = assay: Compound was assessed for its ability to produce catalepsy in rats; Dose administered perorally is 50 mg/kg; Group score is 0-3; format: functional; conditions: route oral; outline: as §1
Rattus norvegicus [20] = assay: Compound was assessed for its ability to block a conditioned avoidance response; Dose administered intraperitoneally is 20 mg/kg; 31-50%block; format: functional; conditions: route intraperitoneal; outline: as §3
Rattus norvegicus [21] = assay: Compound was assessed for its ability to block a conditioned avoidance response; Dose administered intraperitoneally is 50 mg/kg; 31-50%block; format: functional; conditions: route intraperitoneal; outline: as §3
Rattus norvegicus [22] = assay: Compound was assessed for its ability to produce catalepsy in rats; Dose administered perorally is 8 mg/kg; Group score is 4-7; format: functional; conditions: route oral; outline: as §1
Rattus norvegicus [23] = assay: Compound was assessed for its ability to block a conditioned avoidance response; Dose administered perorally is 4 mg/kg; 26-30%block; format: functional; conditions: route oral; outline: as §2
Rattus norvegicus [24] = assay: Compound was assessed for its ability to block a conditioned avoidance response; Dose administered intraperitoneally is 40 mg/kg; no significant effect (0-25%block); format: functional; conditions: route intraperitoneal; outline: as §3
Rattus norvegicus [25] = assay: Compound was assessed for its ability to block a conditioned avoidance response; Dose administered perorally is 12.5 mg/kg; 76-99%block; format: functional; conditions: route oral; outline: as §2
Rattus norvegicus [26] = assay: Compound was assessed for its ability to produce catalepsy in rats; Dose administered perorally is 10 mg/kg; Group score is 4-7; format: functional; conditions: route oral; outline: as §1
Rattus norvegicus [27] = assay: Compound was assessed for its ability to produce catalepsy in rats; Dose administered perorally is 80; Group score is 8-15; format: functional
Rattus norvegicus [28] = assay: Compound was assessed for its ability to block a conditioned avoidance response; Dose administered perorally is 30 mg/kg; 51-75%block; format: functional; conditions: route oral
Outline: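 Trained Lilly Wistar rats (120–130 g) in a shuttle box, 5-s buzzer with mild shock if no response within 1 s of buzzer end. Only high-responders used; groups of five dosed orally 1 h 50 min before test, 10-min habituation, then 20-min session. Block = shocks as % of stimuli presented, scored 0–5 (3 = 51–75% block).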

Rattus norvegicus [29] = assay: Compound was assessed for its ability to block a conditioned avoidance response; Dose administered perorally is 8 mg/kg; 76-99%block; format: functional; conditions: route oral; outline: as §2
Rattus norvegicus [30] = assay: Compound was assessed for its ability to produce catalepsy in rats; Dose administered perorally is 1.25 mg/kg; Group score is 16-30; format: functional; conditions: route oral; outline: as §1
Rattus norvegicus [31] = assay: Compound was assessed for its ability to block a conditioned avoidance response; Dose administered perorally is 1.25 mg/kg; 51-75%block; format: functional; conditions: route oral; outline: as §2
Rattus norvegicus [32] = assay: Compound was assessed for its ability to block a conditioned avoidance response; Dose administered perorally is 50 mg/kg; 51-75%block; format: functional; conditions: route oral; outline: as §2
Rattus norvegicus [33] = assay: Compound was assessed for its ability to produce catalepsy in rats; Dose administered perorally is 25 mg/kg; Group score is 4-7; format: functional; conditions: route oral; outline: as §1
Rattus norvegicus [34] = assay: Compound was assessed for its ability to produce catalepsy in rats; Dose administered perorally is 2.5 mg/kg; Group score is 31-40; format: functional; conditions: route oral; outline: as §1
Rattus norvegicus [35] = assay: Compound was assessed for its ability to block a conditioned avoidance response; Dose administered perorally is 2.5 mg/kg; 31-50%block; format: functional; conditions: route oral; outline: as §2

SMILES	EDmin (Mus musculus)	LD50 [1]	further results
CCc1cc2c(s1)Nc1ccc(F)cc1N=C2N1CCN(C)CC1	6.25 mg/kg	> 200 mg/kg	Activity (Rattus norvegicus [2]): 2; Activity (Rattus norvegicus [3]): 3
CCc1cc2c(s1)Nc1ccc(F)cc1N=C2N1CCN(Cc2ccccc2)CC1	200 mg/kg	> 400 mg/kg	Activity (Rattus norvegicus [4]): 2; Activity (Rattus norvegicus [5]): 1
CC(=O)c1cc2c(s1)Nc1ccc(F)cc1N=C2N1CCN(C)CC1	12.5 mg/kg	200 mg/kg	Activity (Rattus norvegicus [6]): 0; Activity (Rattus norvegicus [7]): 2
CCc1cc2c(s1)Nc1ccc(F)cc1N=C2N1CCNCC1	100 mg/kg	> 800 mg/kg	Activity (Rattus norvegicus [8]): 1; Activity (Rattus norvegicus [9]): 2; Activity (Rattus norvegicus [10]): 1
CCc1cc2c(s1)Nc1ccc(F)cc1N=C2N1CCN(CCCO)CC1	25 mg/kg	400 mg/kg	Activity (Rattus norvegicus [11]): 2; Activity (Rattus norvegicus [12]): 2
CCc1cc2c(s1)Nc1ccc(F)cc1N=C2NCCN(C)C	200 mg/kg	400 mg/kg	Activity (Rattus norvegicus [13]): 1
CCc1cc2c(s1)Nc1ccc(F)cc1N=C2NCCCN(C)C	>400 mg/kg	> 800 mg/kg	Activity (Rattus norvegicus [14]): 1
CN1CCN(C2=Nc3cc(F)ccc3Nc3sccc32)CC1	25 mg/kg	> 200 mg/kg	Activity (Rattus norvegicus [15]): 5
CC(C)c1cc2c(s1)Nc1ccc(F)cc1N=C2N1CCN(C)CC1	6.25 mg/kg	50 mg/kg	Activity (Rattus norvegicus [16]): 2; Activity (Rattus norvegicus [17]): 4
CCc1cc2c(s1)Nc1cc(C)ccc1N=C2N1CCN(C)CC1	50 mg/kg	150 mg/kg	Activity (Rattus norvegicus [18]): 2; Activity (Rattus norvegicus [7]): 2
CCc1cc2c(s1)Nc1ccc(F)cc1N=C2NCCN1CCCC1	200 mg/kg	> 400 mg/kg	Activity (Rattus norvegicus [19]): 0; Activity (Rattus norvegicus [20]): 2
CCc1cc2c(s1)Nc1ccc(F)cc1N=C2NCCCN1CCN(C)CC1	200 mg/kg	400 mg/kg	Activity (Rattus norvegicus [21]): 2
CCc1cc2c(s1)Nc1cc(F)ccc1N=C2N1CCN(C)CC1	12.5 mg/kg	150 mg/kg	Activity (Rattus norvegicus [22]): 1; Activity (Rattus norvegicus [23]): 1
CCc1cc2c(s1)Nc1ccc(F)cc1N=C2NCCCO	>200 mg/kg	400 mg/kg	Activity (Rattus norvegicus [24]): 0
CCc1cc2c(s1)Nc1ccc(F)cc1N=C2N1CC[N+](C)([O-])CC1	25 mg/kg	200 mg/kg	Activity (Rattus norvegicus [25]): 4; Activity (Rattus norvegicus [26]): 1
CN1CCN(C2=Nc3cc(Cl)ccc3Nc3ccccc32)CC1 [CLOZAPINE]	50 mg/kg		Activity (Rattus norvegicus [27]): 2; Activity (Rattus norvegicus [28]): 3
Cc1cc2c(s1)Nc1ccc(F)cc1N=C2N1CCN(C)CC1 [FLUMEZAPINE]	3 mg/kg	200 mg/kg	Activity (Rattus norvegicus [29]): 4; Activity (Rattus norvegicus [22]): 1
O=C(CCCN1CCC(O)(c2ccc(Cl)cc2)CC1)c1ccc(F)cc1 [HALOPERIDOL]	3 mg/kg	> 100 mg/kg	Activity (Rattus norvegicus [30]): 3; Activity (Rattus norvegicus [31]): 3
CSc1ccc2c(c1)N(CCC1CCCCN1C)c1ccccc1S2 (stereo not given) [THIORIDAZINE]	25 mg/kg	400 mg/kg	Activity (Rattus norvegicus [32]): 3; Activity (Rattus norvegicus [33]): 1
OCCN1CCN(CC/C=C2/c3ccccc3Sc3ccc(C(F)(F)F)cc32)CC1 [Z-FLUPENTIXOL]	3 mg/kg	300 mg/kg	Activity (Rattus norvegicus [34]): 4; Activity (Rattus norvegicus [35]): 2
